# Laboratory results from ChEMBL document CHEMBL4014345, “Development of Selective Clk1 and -4 Inhibitors for Cellular Depletion of Cancer-Relevant Proteins” (J Med Chem, 2017).
# Active and inactive are the calls of the source. The rule behind the calls is not given here.
# Experiments:
# [1] = target: Serine/threonine-protein kinase haspin (Homo sapiens) (UniProt Q8TF76); assay: Inhibition of MBP-Haspin (unknown origin) at 1 uM after 10 mins by TR-FRET assay
# Outline: (§1)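 Tested in a commercial kinase profiling panel at an ATP concentration of 100 μM. Data are the mean of duplicates that differed by less than 7%.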
# [2] = target: T1, Dual specificity protein kinase CLK1/CLK4 (Homo sapiens, UniProt Q9HAZ1+P49759); assay: Inhibition of CLK1/4 in human MDA-MB-231 cells assessed as down regulation of S6 kinase expression after 3 days by Western blot analysis; type: cell-based
# Outline: (§2)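 T24 or MDA-MB-231 cells were grown in DMEM to 70% confluency. The medium was replaced with compound diluted in DMEM, and cells were kept 3 days. Total protein was immunoblotted with monoclonal antibodies in 3% BSA/PBS against EGFR, p70S6K α, PARP-1, ERK2, HDAC1, CD44, PCNA and GRP94.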
# [3] = target: Dual specificity tyrosine-phosphorylation-regulated kinase 3 (Homo sapiens) (UniProt O43781); assay: Inhibition of DYRK3 (unknown origin) using KKISGRLSPIMTEQ-NH2 as substrate at 1 uM after 15 mins in presence of [gamma-32P]-ATP
# [4] = target: Dual specificity tyrosine-phosphorylation-regulated kinase 1A (Homo sapiens, UniProt Q13627); assay: Inhibition of N-terminal His6-tagged recombinant human Dyrk1A expressed in Escherichia coli BL21 (DE3) using KKISGRLSPIMTEQ-NH2 as substrate at 1 uM after 15 mins in presence of [gamma-32]-ATP; conditions: 0.25 h
# [5] = target: T1, Dual specificity protein kinase CLK1/CLK4; assay: Inhibition of CLK1/4 in human T24 cells assessed as down regulation of HDAC1 expression after 3 days by Western blot analysis; type: cell-based; outline: as §2
# THP-1 = assay: Cytotoxicity against human THP1 cells assessed as growth inhibition after 5 days by MTT assay; type: functional; conditions: THP-1, 120 h
# Outline: (§3)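 They were seeded at 5000 cells per well onto compound or DMSO (0.2% final). Plates were kept 5 days at 37 °C in 5% CO2 with no medium change, then read by MTT.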
# [6] = target: Myosin light chain kinase 2, skeletal/cardiac muscle (Homo sapiens) (UniProt Q9H1R3); assay: Inhibition of MLCK2 (unknown origin) at 1 uM after 15 mins; outline: as §1
# T-24 [7] = assay: Down regulation of PCNA expression in human T24 cells at 1.25 to 10 uM after 3 days by Western blot analysis; type: functional, cell-based; outline: as §2
# [8] = target: Serine/threonine-protein kinase 17A (Homo sapiens) (UniProt Q9UEE5); assay: Inhibition of STK17A (unknown origin) at 1 uM after 15 mins; outline: as §1
# [9] = target: T1, Dual specificity protein kinase CLK1/CLK4; assay: Inhibition of CLK1/4 in human MDA-MB-231 cells assessed as down regulation of EGFR expression at 2.5 uM after 3 days by Western blot analysis relative to control; type: cell-based; outline: as §2
# [10] = target: T1, Dual specificity protein kinase CLK1/CLK4; assay: Inhibition of CLK1/4 in human T24 cells assessed as down regulation of HDAC1 expression at 5 uM after 3 days by Western blot analysis relative to control; type: cell-based; outline: as §2
# PBL = assay: Cytotoxicity against human PBL after 2 days by MTT assay; type: cell-based; conditions: 48 h
# Outline: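 Cells plated at 30 000 per well with test compounds or DMSO control for 2 days, then MTT read-out. LC50 reported as the mean of at least two independent experiments.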
# [11] = target: T1, Dual specificity protein kinase CLK1/CLK4; assay: Inhibition of CLK1/4 in human MDA-MB-231 cells assessed as down regulation of EGFR expression at 10 uM after 3 days by Western blot analysis relative to control; type: cell-based; outline: as §2
# MDA-MB-231 [12] = assay: Cytotoxicity against human MDA-MB-231 cells assessed as growth inhibition after 5 days by MTT assay; type: functional; conditions: MDA-MB-231, 120 h; outline: as §3
# [13] = target: T1, Dual specificity protein kinase CLK1/CLK4; assay: Inhibition of CLK1/4 in human HepG2 cells assessed as down regulation of HDAC1 expression at 20 uM after 3 days by Western blot analysis relative to control; type: cell-based
# Outline: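 HepG2 cells were grown in DMEM to 70% confluency, then the medium was replaced with compound diluted in DMEM. After 3 days, total protein was immunoblotted with monoclonal antibodies including HDAC1 and p70S6K.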
# [14] = target: T1, Dual specificity protein kinase CLK1/CLK4; assay: Inhibition of CLK1/4 in human MDA-MB-231 cells assessed as down regulation of EGFR expression at 20 uM after 3 days by Western blot analysis relative to control; type: cell-based; outline: as §2
# [15] = target: Dual specificity protein kinase CLK1 (Homo sapiens, UniProt P49759); assay: Inhibition of recombinant human GST-tagged Clk1 expressed in Escherichia coli at 1 uM using RS repeat substrate peptide after 15 mins in presence of [gamma-32]-ATP
# [16] = target: Dual specificity protein kinase CLK4 (Mus musculus) (UniProt O35493); assay: Inhibition of recombinant GST-tagged mouse CLK4 using GRSRSRSRSRSR as substrate at 1 uM after 30 mins in presence of [gamma-32P]-ATP by scintillation counting method
# [17] = target: T1, Dual specificity protein kinase CLK1/CLK4; assay: Inhibition of CLK1/4 in human MDA-MB-231 cells assessed as down regulation of S6 kinase expression at 10 uM after 3 days by Western blot analysis relative to control; type: cell-based; outline: as §2
# MDA-MB-231 [18] = assay: Down regulation of PCNA expression in human MDA-MB-231 cells at 2.5 to 20 uM after 3 days by Western blot analysis; type: functional, cell-based; outline: as §2
# [19] = target: T1, Dual specificity protein kinase CLK1/CLK4; assay: Inhibition of CLK1/4 in human T24 cells assessed as down regulation of EGFR expression at 5 uM after 3 days by Western blot analysis relative to control; type: cell-based; outline: as §2
# Homo sapiens = species on record: Homo sapiens; assay: Inhibition of recombinant human casein kinase 2 using RRREDEESDDEE as substrate at 1 uM after 30 mins in presence of [gamma-32P]-ATP by scintillation counting method
# [20] = target: T1, Dual specificity protein kinase CLK1/CLK4; assay: Inhibition of CLK1/4 in human T24 cells assessed as down regulation of EGFR expression at 1.25 uM after 3 days by Western blot analysis relative to control; type: cell-based; outline: as §2
# T47D = assay: Cytotoxicity against human T47D cells assessed as growth inhibition after 5 days by MTT assay; type: functional; conditions: 120 h; outline: as §3
# T-24 [21] = assay: Down regulation of CD44 expression in human T24 cells at 1.25 to 10 uM after 3 days by Western blot analysis; type: functional, cell-based; outline: as §2
# Dual specificity protein kinase CLK1, sequence (P49759 whole entry, looked up): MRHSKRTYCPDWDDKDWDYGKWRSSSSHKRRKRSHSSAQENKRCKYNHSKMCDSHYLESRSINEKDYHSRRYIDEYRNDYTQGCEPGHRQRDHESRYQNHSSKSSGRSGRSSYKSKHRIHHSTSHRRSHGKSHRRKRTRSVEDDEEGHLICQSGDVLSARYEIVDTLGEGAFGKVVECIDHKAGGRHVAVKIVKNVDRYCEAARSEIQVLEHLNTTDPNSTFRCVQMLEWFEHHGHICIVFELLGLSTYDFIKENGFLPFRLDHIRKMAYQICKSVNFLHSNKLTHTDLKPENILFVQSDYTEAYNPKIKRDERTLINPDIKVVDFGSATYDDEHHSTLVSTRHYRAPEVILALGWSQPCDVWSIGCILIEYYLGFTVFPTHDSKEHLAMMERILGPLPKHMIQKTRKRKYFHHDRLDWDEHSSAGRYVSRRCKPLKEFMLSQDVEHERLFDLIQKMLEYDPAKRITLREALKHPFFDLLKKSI
# Serine/threonine-protein kinase haspin (Homo sapiens), sequence (Q8TF76 whole entry): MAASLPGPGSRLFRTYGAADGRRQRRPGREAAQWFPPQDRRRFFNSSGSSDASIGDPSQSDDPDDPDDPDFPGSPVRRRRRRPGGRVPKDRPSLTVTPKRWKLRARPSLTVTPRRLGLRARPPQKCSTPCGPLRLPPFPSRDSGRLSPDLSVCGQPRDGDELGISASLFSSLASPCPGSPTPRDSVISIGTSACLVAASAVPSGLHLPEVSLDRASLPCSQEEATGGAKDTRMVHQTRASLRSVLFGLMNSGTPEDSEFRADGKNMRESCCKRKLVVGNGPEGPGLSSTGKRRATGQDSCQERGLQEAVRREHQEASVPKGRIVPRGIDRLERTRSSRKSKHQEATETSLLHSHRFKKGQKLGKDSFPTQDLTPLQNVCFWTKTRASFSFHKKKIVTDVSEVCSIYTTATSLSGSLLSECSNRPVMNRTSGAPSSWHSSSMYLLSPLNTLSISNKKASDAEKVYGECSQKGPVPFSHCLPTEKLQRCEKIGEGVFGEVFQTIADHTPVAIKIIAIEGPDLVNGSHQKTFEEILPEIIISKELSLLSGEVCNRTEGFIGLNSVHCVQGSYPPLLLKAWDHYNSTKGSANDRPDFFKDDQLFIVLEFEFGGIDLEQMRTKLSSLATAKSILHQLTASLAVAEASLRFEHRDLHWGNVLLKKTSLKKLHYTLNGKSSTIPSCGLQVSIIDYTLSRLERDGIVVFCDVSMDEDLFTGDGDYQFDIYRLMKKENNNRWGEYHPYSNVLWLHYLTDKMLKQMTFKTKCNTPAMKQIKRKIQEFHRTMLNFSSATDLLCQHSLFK
# Serine/threonine-protein kinase 17A (Homo sapiens), sequence (Q9UEE5 whole entry): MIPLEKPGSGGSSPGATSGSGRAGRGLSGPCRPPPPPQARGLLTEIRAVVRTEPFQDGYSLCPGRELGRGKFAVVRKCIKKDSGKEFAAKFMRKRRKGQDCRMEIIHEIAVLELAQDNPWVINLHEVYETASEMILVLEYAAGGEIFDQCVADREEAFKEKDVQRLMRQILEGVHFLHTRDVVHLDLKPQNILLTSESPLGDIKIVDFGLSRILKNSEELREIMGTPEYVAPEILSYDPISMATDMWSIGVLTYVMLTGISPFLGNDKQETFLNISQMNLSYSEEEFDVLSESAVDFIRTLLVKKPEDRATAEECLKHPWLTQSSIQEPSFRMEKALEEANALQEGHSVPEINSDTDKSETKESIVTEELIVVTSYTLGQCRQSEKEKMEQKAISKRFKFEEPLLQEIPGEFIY
# Dual specificity protein kinase CLK4 (Mus musculus), sequence (O35493 whole entry, looked up): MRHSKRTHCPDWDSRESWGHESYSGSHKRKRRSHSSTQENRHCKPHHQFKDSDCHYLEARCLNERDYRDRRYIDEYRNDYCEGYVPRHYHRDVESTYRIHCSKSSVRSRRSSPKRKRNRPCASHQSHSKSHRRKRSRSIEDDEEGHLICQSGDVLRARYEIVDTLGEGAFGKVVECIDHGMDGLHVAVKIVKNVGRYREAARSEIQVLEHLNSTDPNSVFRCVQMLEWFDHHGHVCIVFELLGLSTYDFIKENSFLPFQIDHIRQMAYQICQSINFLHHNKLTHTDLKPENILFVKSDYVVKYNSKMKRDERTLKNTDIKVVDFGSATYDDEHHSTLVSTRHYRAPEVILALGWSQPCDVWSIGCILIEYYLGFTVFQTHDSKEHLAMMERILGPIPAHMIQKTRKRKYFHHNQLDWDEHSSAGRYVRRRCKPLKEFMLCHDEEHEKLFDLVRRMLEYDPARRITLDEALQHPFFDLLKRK
# Dual specificity tyrosine-phosphorylation-regulated kinase 3 (Homo sapiens), sequence (O43781 whole entry): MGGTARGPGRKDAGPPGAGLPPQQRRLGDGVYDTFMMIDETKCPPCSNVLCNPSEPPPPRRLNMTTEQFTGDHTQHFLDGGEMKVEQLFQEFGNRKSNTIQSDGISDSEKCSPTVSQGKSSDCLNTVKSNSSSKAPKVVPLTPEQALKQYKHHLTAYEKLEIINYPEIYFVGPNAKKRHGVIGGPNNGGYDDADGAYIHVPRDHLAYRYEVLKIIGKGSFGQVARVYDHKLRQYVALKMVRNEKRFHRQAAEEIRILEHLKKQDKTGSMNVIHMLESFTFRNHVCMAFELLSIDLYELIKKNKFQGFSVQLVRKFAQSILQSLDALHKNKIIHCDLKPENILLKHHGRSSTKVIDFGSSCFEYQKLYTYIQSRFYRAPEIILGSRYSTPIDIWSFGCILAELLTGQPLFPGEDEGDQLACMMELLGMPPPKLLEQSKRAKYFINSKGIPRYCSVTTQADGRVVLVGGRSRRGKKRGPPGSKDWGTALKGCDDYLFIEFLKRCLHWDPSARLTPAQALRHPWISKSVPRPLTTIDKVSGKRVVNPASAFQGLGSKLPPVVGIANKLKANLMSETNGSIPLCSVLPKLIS
# Myosin light chain kinase 2, skeletal/cardiac muscle (Homo sapiens), sequence (Q9H1R3 whole entry): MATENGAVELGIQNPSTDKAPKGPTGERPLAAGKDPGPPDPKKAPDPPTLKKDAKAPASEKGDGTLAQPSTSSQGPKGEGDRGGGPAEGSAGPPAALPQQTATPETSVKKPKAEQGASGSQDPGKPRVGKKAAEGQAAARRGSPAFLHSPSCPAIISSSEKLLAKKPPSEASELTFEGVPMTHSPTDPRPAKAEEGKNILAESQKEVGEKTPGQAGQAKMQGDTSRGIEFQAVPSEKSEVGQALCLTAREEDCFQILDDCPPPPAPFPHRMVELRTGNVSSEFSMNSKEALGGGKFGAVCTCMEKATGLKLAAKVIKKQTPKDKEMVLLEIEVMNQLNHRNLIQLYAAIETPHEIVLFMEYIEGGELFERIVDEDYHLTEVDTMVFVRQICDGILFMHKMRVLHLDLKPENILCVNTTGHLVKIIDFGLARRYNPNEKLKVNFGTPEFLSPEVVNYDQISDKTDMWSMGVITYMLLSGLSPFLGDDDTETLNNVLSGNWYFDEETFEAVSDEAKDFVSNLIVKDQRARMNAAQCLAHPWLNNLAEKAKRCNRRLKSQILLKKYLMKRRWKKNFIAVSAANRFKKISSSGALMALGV
compound,measurement,setting,value
COc1ccc2sc(C(=O)N(C)Cc3cccc(F)c3)cc2c1,inhibition,[1],12%
same,IC50,[2],> 20 µM
same,inhibition,[3],inactive
same,inhibition at 1 µM,[4],72%
same,IC50,[5],9.5 µM
same,inhibition,[5],Dose-dependent effect
same,GI50,THP-1,27.2 µM
same,inhibition,[6],inactive
same,Activity,T-24 [7],inactive
same,inhibition,[8],32%
same,inhibition,[9],47.5%
same,inhibition,[10],47.6%
same,LC50,PBL,29.4 µM
same,inhibition,[11],54.1%
same,GI50,MDA-MB-231 [12],9.6 µM
same,inhibition,[13],44%
same,inhibition,[14],56.2%
same,inhibition,[15],92%
same,inhibition,[16],101%
same,inhibition,[17],33.1%
same,Activity,MDA-MB-231 [18],inactive
same,inhibition,[19],52.6%
same,inhibition,Homo sapiens,1.4%
same,inhibition,[20],48.3%
same,GI50,T47D,15.3 µM
same,Activity,T-24 [21],inactive
